Reference: ChEMBL document CHEMBL3085764, “Azole-carbodithioate hybrids as vaginal anti-Candida contraceptive agents: design, synthesis and docking studies” (Eur J Med Chem, 2013)
≈ marks a conversion by molar mass, not a printed value.

Tests used:
[1] = tested on: Klebsiella pneumoniae; experiment: Antibacterial activity against Klebsiella pneumoniae after 48 hrs by broth microdilution technique; type: functional
Summary of the method: (§1)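 Broth microdilution following NCCLS guidelines in Mueller Hinton broth. Inoculum held at 1-5 × 10^3 cfu/mL. Plates incubated at 35 °C in a moist, dark chamber for 48 h. MIC and IC50 read spectrophotometrically at 492 nm.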

[2] = tested on: Trichophyton mentagrophytes; experiment: Antifungal activity against Trichophyton mentagrophytes after 48 hrs by broth microdilution technique; type: functional, organism-based
Summary of the method: (§2)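 MIC by broth microdilution following NCCLS guidelines, in RPMI 1640 buffered with MOPS. Starting inoculum 1-5 × 10^3 CFU/mL. Plates incubated at 35 °C. MIC and IC50 read spectrophotometrically at 492 nm after 48 h.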

[3] = tested on: Candida albicans; experiment: Antifungal activity against Candida albicans ATCC 10231 after 48 hrs by broth microdilution technique; type: functional, organism-based; details: ATCC 10231, 48 h; summary of the method: as §2
[4] = tested on: Candida albicans; experiment: Antifungal activity against Candida albicans clinical isolate after 48 hrs by broth microdilution technique; type: functional, organism-based; summary of the method: as §2
[5] = tested on: Aspergillus fumigatus; experiment: Antifungal activity against Aspergillus fumigatus after 48 hrs by broth microdilution technique; type: functional, organism-based; summary of the method: as §2
[6] = tested on: Candida parapsilosis; experiment: Antifungal activity against Candida parapsilosis ATCC 22019 after 48 hrs by broth microdilution technique; type: functional, organism-based; details: Lodderomyces parapsilosis, ATCC 22019, 48 h; summary of the method: as §2
[7] = tested on: Pseudomonas aeruginosa; experiment: Antibacterial activity against Pseudomonas aeruginosa ATCC BAA-427 after 48 hrs by broth microdilution technique; type: functional; details: ATCC BAA-427, 48 h; summary of the method: as §1
[8] = tested on: Candida albicans; experiment: Antifungal activity against Candida albicans clinical isolate CDRI after 48 hrs by broth microdilution technique; type: functional, organism-based; summary of the method: as §2
[9] = tested on: Trichomonas vaginalis; experiment: Trichomonacidal activity against Trichomonas vaginalis after 48 hrs by trypan blue exclusion assay; type: functional; details: read-out: MEC
Summary of the method: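 T. vaginalis in log phase, grown in TYM with 10% FCS, vitamin mixture and penicillin/streptomycin at 37 °C. DMSO stocks ([…]) serially diluted in TYM down to 0.1 µg/mL; DMSO/TYM vehicle controls. 5 × 10^4 trophozoites added and incubated anaerobically at 37 °C. Viability checked by trypan blue from 3 to 48 h. MIC = lowest concentration killing all cells by 48 h. Three repeats.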

[10] = tested on: Candida albicans; experiment: Antifungal activity against Candida albicans MTCC 183 after 48 hrs by broth microdilution technique; type: functional, organism-based; details: MTCC 183, 48 h; summary of the method: as §2
[11] = tested on: Sporothrix schenckii; experiment: Antifungal activity against Sporothrix schenckii after 48 hrs by broth microdilution technique; type: functional, organism-based; summary of the method: as §2
[12] = Spermicidal activity in human semen assessed as sperm immobilization at 1.0 % w/v up to 30 seconds by phase contrast microscopy; type: functional
[13] = tested on: Escherichia coli; experiment: Antibacterial activity against Escherichia coli ATCC 9637 after 48 hrs by broth microdilution technique; type: functional; details: ATCC 9637, 48 h; summary of the method: as §1
[14] = tested on: Candida albicans; experiment: Antifungal activity against Candida albicans after 48 hrs by broth microdilution technique; type: functional, organism-based; summary of the method: as §2
[15] = tested on: Cryptococcus neoformans; experiment: Antifungal activity against Cryptococcus neoformans after 48 hrs by broth microdilution technique; type: functional, organism-based; summary of the method: as §2
[16] = Spermicidal activity in human semen assessed as sperm immobilization at 0.1 % w/v up to 30 seconds by phase contrast microscopy; type: functional
[17] = tested on: Staphylococcus aureus; experiment: Antibacterial activity against Staphylococcus aureus ATCC 25923 after 48 hrs by broth microdilution technique; type: functional; details: ATCC 25923, 48 h; summary of the method: as §1

SMILES | MIC [1] [µg/mL] | IC50 [2] [µg/mL] | IC50 [3] [µg/mL] | IC50 [4] [µg/mL] | IC50 [5] [µg/mL] | IC50 [6] [µg/mL] | MIC [7] [µg/mL] | IC50 [8] [µg/mL] | minimal effective concentration [9] [µg/mL] | IC50 [10] [µg/mL] | IC50 [11] [µg/mL] | Activity [12] [%] | MIC [13] [µg/mL] | IC50 [14] [µg/mL] | IC50 [15] [µg/mL] | Activity [16] [%] | MIC [17] [µg/mL]
CSC(=S)n1ccnc1 | ≥ 50 | > 50 | > 50 | > 50 | > 50 | > 50 | ≥ 50 | > 50 | > 200 | > 50 | > 50 | 100 | ≥ 50 | 5.75 (≈ 36.3 µM) | > 50 | 0 | ≥ 50
N#CCCCSC(=S)n1ccnc1 | ≥ 50 |  | > 50 | 10.8 (≈ 51 µM) | > 50 | 5.27 (≈ 24.9 µM) | ≥ 50 | 43.5 (≈ 206 µM) | > 200 | > 50 | > 50 | 100 | ≥ 50 | > 50 | > 50 | 92 | ≥ 50
C=CCSC(=S)n1ccnc1 | ≥ 50 | 4.43 (≈ 24 µM) | 7.26 (≈ 39.4 µM) | 1.8 (≈ 9.77 µM) | > 50 | 2.09 (≈ 11.3 µM) | ≥ 50 | 3.94 (≈ 21.4 µM) | > 200 | 6.79 (≈ 36.8 µM) | 4.96 (≈ 26.9 µM) | 100 | ≥ 50 | > 50 | 5.75 (≈ 31.2 µM) | 0 | ≥ 50
CCCCCCCCSC(=S)n1ccnc1 | ≥ 50 | 1.48 (≈ 5.77 µM) | 7.68 (≈ 29.9 µM) | 1.06 (≈ 4.13 µM) | 6.21 (≈ 24.2 µM) | > 50 | ≥ 50 | 31.4 (≈ 122 µM) | > 200 | 4.61 (≈ 18 µM) |  | 100 | ≥ 50 | 5.72 (≈ 22.3 µM) | > 50 | 80 | ≥ 50
CCCCCCCCCCCCCCCCSC(=S)n1ccnc1 | ≥ 50 | 18.4 (≈ 50 µM) | > 50 | > 50 | > 50 | > 50 | ≥ 50 | > 50 | > 200 | > 50 | > 50 | 100 | ≥ 50 | > 50 | > 50 | 0 | ≥ 50
O=C1c2ccccc2C(=O)N1CCSC(=S)n1ccnc1 | ≥ 50 | 6.15 (≈ 19.4 µM) | 19.5 (≈ 61.5 µM) | 16 (≈ 50.5 µM) | > 50 | > 50 | ≥ 50 | 30.9 (≈ 97.5 µM) | > 200 | 11.1 (≈ 34.9 µM) | 4.17 (≈ 13.1 µM) | 100 | ≥ 50 | 5.45 (≈ 17.2 µM) | 28.6 (≈ 90.1 µM) | 0 | ≥ 50
CSC(=S)n1ccnc1C | ≥ 50 | 11.7 (≈ 67.8 µM) | 36.8 (≈ 214 µM) | 25.9 (≈ 151 µM) | > 50 | > 50 | ≥ 50 | > 50 | > 200 | 37.3 (≈ 216 µM) | 4.41 (≈ 25.6 µM) | 100 | ≥ 50 | 7.24 (≈ 42 µM) | 9.1 (≈ 52.8 µM) | 0 | ≥ 50
Cc1nccn1C(=S)SCCCC#N | ≥ 50 | 24.9 (≈ 111 µM) | > 50 | > 50 | > 50 | > 50 | ≥ 50 | 47.7 (≈ 212 µM) | > 200 | 41 (≈ 182 µM) | > 50 | 95 | ≥ 50 | 36 (≈ 160 µM) | > 50 | 0 | ≥ 50
C=CCSC(=S)n1ccnc1C | ≥ 50 | > 50 | 4.53 (≈ 22.8 µM) | 2.1 (≈ 10.6 µM) | 18.1 (≈ 91.3 µM) | 10.2 (≈ 51.2 µM) | ≥ 50 | 7.26 (≈ 36.6 µM) | > 200 | 3.61 (≈ 18.2 µM) | 1.5 (≈ 7.56 µM) | 100 | ≥ 50 | 2.21 (≈ 11.1 µM) | 3.35 (≈ 16.9 µM) | 0 | ≥ 50
CCCCCCCCSC(=S)n1ccnc1C | ≥ 50 | > 50 | > 50 | > 50 | > 50 | > 50 | ≥ 50 | 19 (≈ 70.4 µM) | > 200 | > 50 | 4.47 (≈ 16.5 µM) | 100 | ≥ 50 | 7.21 (≈ 26.7 µM) | > 50 | 100 | ≥ 50
CCCCCCCCCCCCCCCCSC(=S)n1ccnc1C | ≥ 50 | 7.07 (≈ 18.5 µM) | > 50 | > 50 | > 50 | > 50 | ≥ 50 | > 50 | > 200 | > 50 | > 50 | 95 | ≥ 50 | > 50 | > 50 | 0 | ≥ 50
C=CCSC(=S)n1cncn1 | ≥ 50 | > 50 | > 50 | > 50 | > 50 | > 50 | ≥ 50 | 45.5 (≈ 246 µM) | > 200 | > 50 | 5.78 (≈ 31.2 µM) | 100 | ≥ 50 | 2.53 (≈ 13.7 µM) | > 50 | 0 | ≥ 50
N#CCCCSC(=S)n1cnc2ccccc21 | ≥ 50 |  | > 50 | > 50 | > 50 | > 50 | ≥ 50 | 3.86 (≈ 14.8 µM) | > 200 | > 50 |  | 100 | ≥ 50 | > 50 | > 50 | 0 | ≥ 50
C=CCSC(=S)n1cnc2ccccc21 | ≥ 50 | > 50 | > 50 | > 50 | > 50 | > 50 | ≥ 50 | 39.3 (≈ 168 µM) | > 200 | 40.1 (≈ 171 µM) |  | 100 | ≥ 50 | > 50 | > 50 | 0 | ≥ 50
Cn1nnc2ccccc21 | ≥ 50 | > 50 | > 50 | > 50 | > 50 | > 50 | ≥ 50 | > 50 | > 200 | > 50 | 1.58 (≈ 11.9 µM) | 0 | ≥ 50 | > 50 | > 50 | 0 | ≥ 50
OC(Cn1cncn1)(Cn1cncn1)c1ccc(F)cc1F [FLUCONAZOLE] |  | 0.06 (≈ 0.196 µM) |  |  | 0.38 (≈ 1.24 µM) | 0.46 (≈ 1.5 µM) |  |  |  | 0.21 (≈ 0.686 µM) | 0.08 (≈ 0.261 µM) |  |  |  |  |  | 
Cc1ncc([N+](=O)[O-])n1CCO [METRONIDAZOLE] |  |  |  |  |  |  |  |  | 2 |  |  | 0 |  |  |  | 0 | 
